Shown are actives, neighbours in structure and some others; about 2.1% of the full set was active somewhere.
Autophagy mod: alters autophagy in cells. MEF GFP-LC3 puncta imaging; test concentration mostly 10 µM. calls only at 10 µM (by protocol). hit rate 0.98% among 190,000;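 active = percentage of spot-positive cells more than 3 SD above its plate mean, without a fluorescence outlier flag or 80% toxicity; inconclusive = no clear call, values can overlap the other calls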
INS promoter inh: TRM-6 insulin promoter activity inhibition | TRM-6 cells (human fetal islet line), insulin promoter-eGFP reporter, imaging; reporter expression induced with tamoxifen | inhibition, % at 2 µM | hit rate 0.9% among 130,000 | AID 1273;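 active = inhibition above the mean plus 3 SD, with well images judged a real hit on visual review, cut at about 60% in these data, passing the limit was not always enough; inconclusive = inhibition over the cutoff but images rejected on review; inactive = inhibition not above the cutoff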
PERK inhibitor: human PERK inhibition, primary cell-based screen; Q9NZJ5; CHO PERK-DD fusion, SEAP luminescence translation reporter; inhibition, % at 5.6 µM; hit rate 0.17% among 220,000;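 active = inhibition above the mean inhibition of all tested compounds plus 3 SD, set separately per screening campaign, cut at about 2.9% in these data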;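 also: PERK kinase domain activated by AP20187 dimerizer at 100 nM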
Target sequence (Q9NZJ5 whole entry, looked up, the tested form may be a part): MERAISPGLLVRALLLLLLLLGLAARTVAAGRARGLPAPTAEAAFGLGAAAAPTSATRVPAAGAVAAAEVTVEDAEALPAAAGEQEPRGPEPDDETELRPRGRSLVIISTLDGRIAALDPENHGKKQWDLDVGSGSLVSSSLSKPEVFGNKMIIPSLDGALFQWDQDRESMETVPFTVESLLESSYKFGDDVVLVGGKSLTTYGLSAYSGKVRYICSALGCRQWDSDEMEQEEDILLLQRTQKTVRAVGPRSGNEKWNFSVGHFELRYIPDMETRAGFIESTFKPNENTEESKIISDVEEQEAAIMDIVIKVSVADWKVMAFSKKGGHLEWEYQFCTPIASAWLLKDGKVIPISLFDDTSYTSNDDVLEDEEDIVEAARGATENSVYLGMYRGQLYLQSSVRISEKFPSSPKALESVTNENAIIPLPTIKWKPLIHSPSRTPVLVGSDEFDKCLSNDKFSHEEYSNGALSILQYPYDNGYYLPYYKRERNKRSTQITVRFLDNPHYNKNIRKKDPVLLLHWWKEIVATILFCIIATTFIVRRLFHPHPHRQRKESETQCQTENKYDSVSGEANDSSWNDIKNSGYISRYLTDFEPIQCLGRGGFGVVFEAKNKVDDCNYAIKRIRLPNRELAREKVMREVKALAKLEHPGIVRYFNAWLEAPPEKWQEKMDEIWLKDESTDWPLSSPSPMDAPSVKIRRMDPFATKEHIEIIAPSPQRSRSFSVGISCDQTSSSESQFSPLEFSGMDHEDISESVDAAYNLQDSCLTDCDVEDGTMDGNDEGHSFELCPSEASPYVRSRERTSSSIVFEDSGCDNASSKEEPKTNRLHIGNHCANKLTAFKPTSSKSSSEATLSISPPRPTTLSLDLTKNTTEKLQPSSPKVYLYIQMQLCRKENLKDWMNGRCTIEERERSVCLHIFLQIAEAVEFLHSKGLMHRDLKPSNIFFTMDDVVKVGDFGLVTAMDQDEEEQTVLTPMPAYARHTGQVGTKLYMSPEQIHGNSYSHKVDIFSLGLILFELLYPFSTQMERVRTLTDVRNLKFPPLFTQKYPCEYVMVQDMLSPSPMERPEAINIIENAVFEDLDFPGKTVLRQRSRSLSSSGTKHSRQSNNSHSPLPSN
Dynein cargo inh: dynein cargo transport inhibition; 3617.4 mouse cells, GR-EGFP nuclear translocation imaging; test concentration mostly 20 µM; stimulated with dexamethasone, 1 µM; active compounds read low; z-score, hits read low; hit rate 0.47% among 220,000; AID 1381;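 active = plate z-score of nuclear minus cytoplasmic receptor signal below a set negative limit, without overly bright fluorescence or cell loss, cut at about -3.5 in these data, passing the limit was not always enough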;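 also: z-score of nuclear minus cytoplasmic ring GR-EGFP intensity difference per well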
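Schedule: 48 h induction, then 1 h compound, then 30 min agonist, 37 °C. Buffer or medium: tetracycline-free induction medium containing charcoal-stripped FBS. Reagent: 1.0 µM final dexamethasone stimulus. Evaluation: nuclear versus cytoplasmic GR-EGFP signal, averaged per well. Signal: high-content fluorescence imaging after fixation.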
Insulin prom up: MIN6 insulin promoter up-regulation. hit rate 0.3% among 190,000. MIN6 insulin promoter-GFP reporter, high-content imaging; active compounds read high. AID 1625. z-score at 5 µM;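 active = z-score above 3 at 5 µM with at least 500 cells counted in the well; inconclusive = wells under 500 cells, flagged as cytotoxic or low count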
A number is an active result; - = inactive; ? = inconclusive; . = not tested or not shown; + = active, no number.

SMILES | Autophagy mod | INS promoter inh | PERK inhibitor | Dynein cargo inh | Insulin prom up
Cc1ccnc(N/C=C(/NC(=O)c2ccccc2)C(=O)N/N=C\c2ccc(Cl)cc2)n1 | . | . | - | - | -
CCc1c(C)nc2ncnn2c1NCCc1ccc(Cl)cc1 | - | . | - | - | -
Cc1c(Cl)sn(-c2ccc(Cl)cc2)c1=O | - | . | - | -4.6 | -
CCOC(=O)c1[nH]c2ccccc2c1NC(=S)Nc1cc(C)ccc1C | - | 76 | - | - | -
NC(=O)NOCc1ccc(Cl)cc1Cl | - | . | - | - | -
Cc1cc(/C=N/NC(=O)C(=O)NCc2ccccn2)c(C)n1-c1ccccc1 | - | - | - | - | -
CC1CCCC(NC(=O)COC(=O)c2ccccc2[N+](=O)[O-])C1C (stereo not given) | + | . | - | - | -
O=C(CSc1nnc(-c2cccnc2)n1C1CCCCC1)NC1CCCC1 | + | - | - | - | .
Cc1cc(C)nc(/N=C(\N)Nc2ccc(S(=O)(=O)Nc3nccc(C)n3)cc2)n1 | - | . | - | - | -
CCN(CC)CCCNc1nc2cc(OC)c(OC)cc2c2nc(-c3ccccc3)nn12 | + | - | - | - | -
S=C(NCCN1CCOCC1)N/N=C/c1c2ccccc2cc2ccccc12 | + | - | - | - | -
CCOC(=O)c1c(C(F)(F)C(F)(F)C(F)(F)C(F)(F)F)n[nH]c1C | - | - | - | - | -
COc1ccc(-c2c3c(=O)n(C)c(=O)n(C)c3cn2Cc2cccnc2)cc1 | - | 73 | - | - | -
Cc1nc2c([nH]c3ccc(Br)cc32)s1 | - | 95 | - | - | -
CCOC(=O)c1cc(CC)sc1NC(=O)c1cc([N+](=O)[O-])ccc1N1CCOCC1 | + | . | - | - | -
CC(=O)c1cccc(S(=O)(=O)NCCC(=O)O)c1 | - | . | - | - | -
CCN(CC)c1ccc2c(Cl)c(Br)c(=O)oc2c1 | + | - | - | - | .
COc1ccc(/C=C/c2cc(C(F)(F)F)on2)cc1 | . | . | - | - | -
CC(C)c1ccc(/C=N/Nc2cc(N3CCOCC3)nc(N3CCOCC3)n2)cc1 | - | - | - | - | -
Cc1c(N(C(=O)c2ccccn2)C2(C(=O)NC3CCCC3)CCCCC2)c(=O)n(-c2ccccc2)n1C | - | . | - | - | -
CNC(=S)/N=C/NOCc1ccc(Cl)cc1Cl | + | - | - | - | -
Cc1c(C(=O)NCc2cccnc2)oc2ccc(S(=O)(=O)N3CC(C)CC(C)C3)cc12 (stereo not given) | - | - | - | - | -
Cc1nn(C)c(Cl)c1S(=O)(=O)N1CCC(CO)(CCc2ccccc2)CC1 | - | . | - | - | .
CC1=CC(C)(C)N(S(=O)(=O)c2ccc(C)cc2)c2ccc(C)cc21 | + | - | - | - | -
Nc1nc(-c2ccc(Cl)cc2Cl)cn1N | - | - | 3.1 | - | .
SMILES | Autophagy mod | INS promoter inh | PERK inhibitor | Dynein cargo inh | Insulin prom up
Cc1cc(C)n2nc(NCc3cccc(Br)c3)nc2n1 | - | . | - | - | -
O=C(O)c1c2c(nc3ccc(S(=O)(=O)N4CCC(C(=O)NC5CCCCCC5)CC4)cc13)CCCC2 | - | - | - | - | -
Oc1cccc(/C=N/Nc2cccc3cccnc23)c1 | - | - | - | - | -
Cc1cccc(CSc2cccc3cccnc23)c1 | + | - | - | - | .
CC(Oc1ccc(Cl)cc1Cl)C(=O)Nc1ccc(N2CCN(C)CC2)cc1 (stereo not given) | + | - | - | - | -
COc1ccc(Cn2c(SCc3cc(C)ccc3C)nc3cc(OC)c(OC)cc3c2=N)cc1 | + | - | - | - | -
COc1cc(/C=N/NC(=S)NCCN2CCOCC2)cc(OC)c1O | - | - | - | - | -
O=c1c(Cl)c2oc3ccccc3nc-2c2ccccc12 | + | - | - | - | .
CN(C)CCCNC(=O)c1cc2c3ccccc3n(C)c2s1 | + | - | - | - | -
Cc1cccc(N2CCN(C(=O)C(C)C)CC2)c1C | - | 79 | - | - | -
CC(C)(C)C(=O)CSc1nnc(Nc2ccccc2)s1 | - | . | - | - | -
N=c1ccn(Cc2c(Cl)cccc2Cl)cc1 | . | . | - | - | -
COc1cccc(/C(O)=C/c2nc3ccc(C(=O)NCCc4cccc(C)c4)cc3[nH]c2=O)c1 | + | . | - | - | -
CC(C)(C)c1nc(SCC(=O)c2ccccc2)c2ccccc2n1 | + | . | - | - | -
Cc1ccc(Cc2cnc(NC(=O)/C(C#N)=C/c3ccc(-c4ccccc4[N+](=O)[O-])o3)s2)cc1 | + | - | - | - | -
Cc1cc2nc(/N=C(\N)NC(=O)N3c4ccccc4Sc4ccccc43)nc(C)c2cc1C | - | - | - | - | -
CC(=O)NC1C(=O)N(CCc2ccccc2)c2ccc(Br)cc21 (stereo not given) | - | 72 | - | - | -
Cc1nnc(-c2cnn(C)c2N)n1Cc1cccc(Cl)c1 | - | 89 | - | - | -
O=[N+]([O-])c1cccc(/C=C/c2nc(C=Nc3ccc4ccccc4c3)c(O)o2)c1 | + | - | - | - | .
CCOC(=O)/C(C#N)=C1\C(=O)N(Cc2ccccc2)c2ccccc21 | . | . | - | - | -
C(=N\NC1=Nc2cccc3cccc1c23)/c1ccccc1 | - | - | - | - | -
COc1ccc(OCCCn2cc(/C=C3/C(=N)N4C=C(C)SC4=NC3=O)c3ccccc32)cc1 | + | - | - | - | -
N#C/C(=C\c1ccc(N2CCOCC2)o1)C(=O)NC1CCCCC1 | . | . | - | - | -
COc1ccc2[nH]c3c(c2c1)CCNC3C1CC=C(C)CC1 (stereo not given) | + | . | - | - | -
CN1[C@@H]2CC[C@H]1CC(OC(=O)C(CO)c1ccccc1)C2 (stereo not given in full) | - | - | - | - | .
SMILES | Autophagy mod | INS promoter inh | PERK inhibitor | Dynein cargo inh | Insulin prom up
Cc1cc(-c2nsc(=O)o2)c(S(C)(=O)=O)s1 | - | . | - | - | -
CCOc1ccccc1NC(=O)CCSc1nc2n[nH]c(C)c2c(=N)n1-c1ccccc1Cl | + | - | - | - | -
Cc1ccc(S(=O)(=O)CCC(=O)OCn2nnc3ccccc3c2=O)cc1 | - | . | - | - | -
COc1nc(Cl)cn(-c2ccc(C)cc2)c1=O | - | - | - | - | -
Cc1nnc(SCC(=O)c2ccc(Br)cc2)s1 | - | 78.6 | - | - | -
CN1C[C@@H]2C(c3ccc(C(F)(F)F)cc3)C3(c4cccnc4)CC2(C3)[C@H]1c1ccccc1 (stereo not given in full) | . | . | . | - | -
Cn1c(SCC(=O)NC(=O)Nc2ccccc2)nnc1-c1ccncc1 | . | . | - | - | -
CCSc1nc(-c2cccnc2)ccc1C#N | - | - | - | - | -
Fc1ccccc1CSc1nnc(-c2ccccc2)o1 | - | - | - | - | -
Cc1c(C#N)c(O)n(C)c(=O)c1N=Nc1ccc(S(N)(=O)=O)cc1 | - | 65 | - | - | .
C[C@]12CC[C@@H]3c4ccc(OC(=O)c5ccccc5)cc4CC[C@H]3[C@@H]1CC[C@@H]2O | + | - | - | - | .

Bioassay records deposited in PubChem BioAssay by several laboratories.
